Laboratory results as given in ChEMBL document CHEMBL1144702, “Synthesis and structure-activity relationship studies on tryprostatin A, an inhibitor of breast cancer resistance protein” (Bioorg Med Chem, 2008).

Assay: Antiproliferative activity against mouse tsFT210 cells after 48 hrs by WST-8 assay
Type: functional, cell-based
Settings: tsFT210, 48 h
Outline: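 tsFT210 cells (temperature-sensitive cdc2 mutant from mouse mammary carcinoma FM3A), kept in RPMI 1640 with 10% fetal calf serum at 32 °C; exponentially growing cells exposed to compound at 32 °C for 48 h, then WST-8 added for 4 h at 37 °C; absorbance at 450 nm read to estimate cell number; IC50 reported.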

| Structure (SMILES) | IC50 [µM] |
| --- | --- |
| COc1ccc2c(C[C@@H]3NC(=O)[C@@H]4CCCN4C3=O)c(CC=C(C)C)n(Cc3ccccc3)c2c1 | 55 |
| COc1ccc2c(C[C@@H]3NC(=O)[C@@H]4CCCN4C3=O)cn(CC=C(C)C)c2c1 | > 100 |
| COc1ccc2c(C[C@@H]3NC(=O)[C@@H]4CCCN4C3=O)c(Cc3ccccc3)[nH]c2c1 | > 100 |
| COc1ccc2c(C[C@@H]3NC(=O)[C@@H]4CCCN4C3=O)c(Cl)[nH]c2c1 | > 100 |
| COc1ccc2c(C[C@@H]3NC(=O)[C@@H]4CCCN4C3=O)cn(C)c2c1 | > 100 |
| COc1ccc2c(C[C@@H]3NC(=O)[C@@H]4CCCN4C3=O)c(Br)[nH]c2c1 | 96 |
| COc1ccc2c(C[C@@H]3NC(=O)[C@H](C(C)C)NC3=O)c[nH]c2c1 | > 100 |
| COC(=O)/C=C/c1[nH]c2cc(OC)ccc2c1C[C@@H]1NC(=O)[C@@H]2CCCN2C1=O | > 100 |
| C=CCn1c(CC=C(C)C)c(C[C@@H]2NC(=O)[C@@H]3CCCN3C2=O)c2ccc(OC)cc21 | 75 |
| COc1ccc2c(C[C@@H]3NC(=O)[C@@H]4CCCN4C3=O)c[nH]c2c1 | > 100 |
| CC(C)=CCc1[nH]c2cc(N)ccc2c1C[C@@H]1NC(=O)[C@@H]2CCCN2C1=O | > 100 |
| COc1ccc2c(C[C@@H]3NC(=O)[C@H](Cc4ccccc4)NC3=O)c(CC=C(C)C)[nH]c2c1 | 10 |
| CC(C)=CCc1[nH]c2cc([N+](=O)[O-])ccc2c1C[C@@H]1NC(=O)[C@@H]2CCCN2C1=O | > 100 |
